# ChEMBL document CHEMBL4715832, “Isoquinoline-based biaryls as a robust scaffold for microtubule inhibitors” (Eur J Med Chem, 2020)
# Activity calls are given as the source filed them. No cut-off for these calls is given here.
# Assays:
# [1] = system: HeLa; experiment: Antiproliferative activity against human HeLa cells assessed as reduction in cell growth after 48 hrs by resazurin dye based fluorescence assay; type: functional
# Summary of the method: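 HeLa cells grown in DMEM with 10% FCS and penicillin/streptomycin, 37 °C, 5% CO2. Seeded 5,000 cells/well, treated 24 h later with DMSO 1% final, then incubated 48 h. Resazurin reduction to resorufin measured over 3 h at 37 °C by fluorescence (ex 544/em 590 nm). Normalised to cosolvent control (100%) and cell-free wells (0%). Means of at least three independent experiments.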
# [2] = system: HeLa; experiment: Induction of microtubule network depolymerization in human HeLa cells after 24 hrs by immunofluorescence staining based confocal microscopic analysis; type: cell-based
# Summary of the method: (§1)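 HeLa cells seeded on glass coverslips (50,000 cells/well), allowed to adhere 18 h, then treated 24 h. Fixed with 0.5% glutaraldehyde, quenched with 0.1% NaBH4, blocked with PBS + 10% FCS. Stained with rabbit anti-alpha-tubulin (1:400, 1 h), then Alexa Fluor 488 anti-rabbit secondary, with DAPI nuclear counterstain. Imaged by confocal microscopy, including z-stack projections.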
# [3] = system: tubulin (Sus scrofa); experiment: Inhibition of porcine tubulin polymerization at 20 uM preincubated for 10 mins followed by GTP addition by turbidimetric method
# [4] = Solubility of compound; type: physicochemical
# [5] = system: HeLa; experiment: Induction of microtubule network depolymerization in human HeLa cells at 15 uM after 24 hrs by immunofluorescence staining based confocal microscopic analysis; type: cell-based; summary of the method: as §1
# [6] = Toxicity in Balb/c mouse at 25 mg/kg, ip administered at 48 hrs interval for 3 times; type: organism-based; conditions: in vivo
# Summary of the method: (§2)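 Male and female Balb/c mice dosed 3 times at 48 h intervals with 25 mg/kg of the phosphate prodrug, by the route named, and monitored for tolerability.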
# [7] = system: HeLa; experiment: Induction of microtubule network depolymerization in human HeLa cells assessed as induction of mitotic arrest at 120 nM after 24 hrs by immunofluorescence staining based confocal microscopic analysis; type: cell-based
# Summary of the method: (§3)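 HeLa cells on glass coverslips (50,000/well), adhered 18 h, then treated 24 h (DMSO 1% final). Fixed with 0.5% glutaraldehyde, quenched with 0.1% NaBH4, blocked in PBS + 10% FCS. Stained with rabbit anti-alpha-tubulin (1:400, 1 h) and Alexa 488 goat anti-rabbit secondary, with DAPI nuclear counterstain. Imaged by confocal microscopy with z-stack projections.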
# [8] = system: HeLa; experiment: Inhibition of tubulin polymerization in human HeLa cells harboring EB3-YFP plasmid assessed as disappearance of […] comet at 10 uM after 2 mins by microscopic analysis; type: cell-based
# Summary of the method: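 HeLa cells (12,000/well) transiently transfected 24 h after seeding with EB3-YFP plasmid, imaged 24 h later by spinning-disc confocal at 37 °C, 5% CO2 (514 nm, 300 ms exposure, 45 frames/min). Five reference frames taken, compound added, 2 min incubation, then 5 more frames. EB3 comets counted by maxima detection; 7 cells from three independent trials.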
# [9] = system: HeLa; experiment: Induction of microtubule network depolymerization in human HeLa cells assessed as appearance of defective spindles at 120 nM after 24 hrs by immunofluorescence staining based confocal microscopic analysis; type: cell-based; summary of the method: as §3
# [10] = Toxicity in Balb/c mouse at 25 mg/kg, iv administered at 48 hrs interval for 3 times; type: organism-based; conditions: in vivo; summary of the method: as §2
# [11] = Toxicity in iv dosed Balb/c mouse; type: organism-based; conditions: in vivo
# Summary of the method: (§4)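 Single-administration dose escalation in male and female Balb/c mice, given i.p. or i.v., to find the maximal tolerated dose of the phosphate prodrug.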
# [12] = system: HL-60; experiment: Antiproliferative activity against human HL-60 cells assessed as reduction in cell growth after 24 hrs by MTT assay; type: functional, cell-based; conditions: HL-60, 24 h
# Summary of the method: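 HL-60 cells grown in RPMI 1640 with 10% FCS, no antibiotics, 37 °C, 5% CO2. Seeded 9,000 cells/well, treated 24 h later with DMSO cosolvent at 1% final. After 24 h, MTT 0.5 mg/mL for 2 h, absorbance read. Normalised to cosolvent control (100%) and Triton X-100-treated cells (0%). Means of at least three independent experiments.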
# [13] = system: HeLa; experiment: Cell cycle arrest in human HeLa cells assessed as accumulation at G2/M phase at 500 nM measured after 24 hrs by propidium iodide staining based flow cytometry; type: functional
# Summary of the method: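 HeLa cells seeded 50,000/well, treated 24 h; collected, stained with 2 mg/mL propidium iodide at 4 °C for 30 min, analysed by flow cytometry (30,000 cells per condition); cells assigned to sub-G1, G1, S and G2/M by DNA content (PI signal). DMSO cosolvent 1% final.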
# [14] = system: HeLa; experiment: Induction of microtubule network depolymerization in human HeLa cells assessed as appearance of defective chromosome alignment at 120 nM after 24 hrs by immunofluorescence staining based confocal microscopic analysis; type: cell-based; summary of the method: as §3
# [15] = Solubility of compound in aqueous buffer; type: physicochemical
# [16] = Toxicity in ip dosed Balb/c mouse; type: organism-based; conditions: in vivo; summary of the method: as §4
# [17] = system: HeLa; experiment: Induction of microtubule network depolymerization in human HeLa cells assessed as accumulation of rounded cells at 120 nM after 24 hrs by immunofluorescence staining based confocal microscopic analysis; type: cell-based; summary of the method: as §3
# [18] = Stability in human liver microsomes assessed as parent compound remaining at 2 uM measured after 40 mins in presence of cofactor; type: ADME, Microsome; conditions: read-out: Stabilty
# [19] = system: liver microsomes (Mus musculus); experiment: Stability in mouse liver microsomes assessed as parent compound remaining at 2 uM measured after 30 mins in presence of cofactor; conditions: read-out: Stabilty
# [20] = system: liver microsomes (Mus musculus); experiment: Stability in mouse liver microsomes assessed as parent compound remaining at 2 uM measured after 10 mins in presence of cofactor; conditions: read-out: Stabilty
# [21] = Stability in human liver microsomes assessed as parent compound remaining at 2 uM measured after 10 mins in presence of cofactor; type: ADME, Microsome; conditions: read-out: Stabilty
# [22] = Stability in human liver microsomes assessed as parent compound remaining at 2 uM measured immediately in absence of cofactor; type: ADME, Microsome; conditions: read-out: Stabilty
# [23] = Stability in human liver microsomes assessed as parent compound remaining at 2 uM measured after 30 mins in presence of cofactor; type: ADME, Microsome; conditions: read-out: Stabilty
# [24] = molecular target: CYP2C9 (Homo sapiens, UniProt P11712); experiment: Inhibition of human CYP2C9 at 10 uM relative to control; type: ADME
# Summary of the method: (§5)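 Inhibition measured against five human cytochrome P450 isoforms, with test compound at 10 µM, applied as the dephosphorylated phenol.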
# [25] = system: liver microsomes (Mus musculus); experiment: Stability in mouse liver microsomes assessed as parent compound remaining at 2 uM measured after 40 mins in presence of cofactor; conditions: read-out: Stabilty
# [26] = molecular target: CYP2C19 (Homo sapiens, UniProt P33261); experiment: Inhibition of human CYP2C19 at 10 uM relative to control; type: ADME; summary of the method: as §5
# [27] = molecular target: T1, hERG (KCNH2) (Homo sapiens, UniProt Q12809); experiment: Inhibition of human ERG at 1 uM by fluorescence polarization assay relative to control
# Summary of the method: (§6)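 hERG channel inhibition measured with a fluorescence polarisation reporter assay, applied to the dephosphorylated phenol.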
# [28] = system: liver microsomes (Mus musculus); experiment: Half life in mouse liver microsomes at 2 uM
# [29] = molecular target: T1, hERG (KCNH2); experiment: Inhibition of human ERG at 25 uM by fluorescence polarization assay relative to control; summary of the method: as §6
# [30] = molecular target: T2, CYP1A2 (Homo sapiens, UniProt P05177); experiment: Inhibition of human CYP1A2 at 10 uM relative to control; type: ADME; summary of the method: as §5
# T2 sequence (P05177 whole entry): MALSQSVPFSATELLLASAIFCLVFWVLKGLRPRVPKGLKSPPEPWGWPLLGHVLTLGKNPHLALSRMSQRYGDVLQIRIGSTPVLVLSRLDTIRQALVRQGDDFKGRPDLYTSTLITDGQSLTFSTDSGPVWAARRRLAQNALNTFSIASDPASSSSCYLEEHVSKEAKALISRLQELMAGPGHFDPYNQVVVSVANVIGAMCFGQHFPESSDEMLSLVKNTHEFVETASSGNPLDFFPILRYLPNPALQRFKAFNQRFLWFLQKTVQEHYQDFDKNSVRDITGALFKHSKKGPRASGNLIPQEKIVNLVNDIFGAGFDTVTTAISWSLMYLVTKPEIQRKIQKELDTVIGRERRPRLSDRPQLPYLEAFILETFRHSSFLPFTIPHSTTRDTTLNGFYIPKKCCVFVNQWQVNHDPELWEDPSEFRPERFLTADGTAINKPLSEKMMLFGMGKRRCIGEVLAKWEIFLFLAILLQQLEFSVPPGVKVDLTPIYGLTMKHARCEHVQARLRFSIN
# [31] = system: liver microsomes (Mus musculus); experiment: Stability in mouse liver microsomes assessed as parent compound remaining at 2 uM measured immediately in presence of cofactor; conditions: read-out: Stabilty
# [32] = system: liver microsomes (Mus musculus); experiment: Stability in mouse liver microsomes assessed as parent compound remaining at 2 uM measured after 20 mins in presence of cofactor; conditions: read-out: Stabilty
# [33] = system: liver microsomes (Mus musculus); experiment: Stability in mouse liver microsomes assessed as parent compound remaining at 2 uM measured immediately in absence of cofactor; conditions: read-out: Stabilty
# [34] = molecular target: T1, hERG (KCNH2); experiment: Inhibition of human ERG at 5 uM by fluorescence polarization assay relative to control; summary of the method: as §6
# [35] = Stability in human liver microsomes assessed as parent compound remaining at 2 uM measured after 40 mins in absence of cofactor; type: ADME, Microsome; conditions: read-out: Stabilty
# [36] = system: liver microsomes (Mus musculus); experiment: Stability in mouse liver microsomes assessed as parent compound remaining at 2 uM measured after 40 mins in absence of cofactor; conditions: read-out: Stabilty
# [37] = Stability in human liver microsomes assessed as parent compound remaining at 2 uM measured immediately in presence of cofactor; type: ADME, Microsome; conditions: read-out: Stabilty
# [38] = molecular target: CYP2D6 (Homo sapiens, UniProt P10635); experiment: Inhibition of human CYP2D6 at 10 uM relative to control; type: ADME; summary of the method: as §5
# [39] = molecular target: CYP3A4 (Homo sapiens, UniProt P08684); experiment: Inhibition of human CYP3A4 at 10 uM relative to control; type: ADME; summary of the method: as §5
# [40] = Half life in human liver microsomes at 2 uM; type: ADME, Microsome
# [41] = Stability in human liver microsomes assessed as parent compound remaining at 2 uM measured after 20 mins in presence of cofactor; type: ADME, Microsome; conditions: read-out: Stabilty
# T1 sequence (Q12809 whole entry): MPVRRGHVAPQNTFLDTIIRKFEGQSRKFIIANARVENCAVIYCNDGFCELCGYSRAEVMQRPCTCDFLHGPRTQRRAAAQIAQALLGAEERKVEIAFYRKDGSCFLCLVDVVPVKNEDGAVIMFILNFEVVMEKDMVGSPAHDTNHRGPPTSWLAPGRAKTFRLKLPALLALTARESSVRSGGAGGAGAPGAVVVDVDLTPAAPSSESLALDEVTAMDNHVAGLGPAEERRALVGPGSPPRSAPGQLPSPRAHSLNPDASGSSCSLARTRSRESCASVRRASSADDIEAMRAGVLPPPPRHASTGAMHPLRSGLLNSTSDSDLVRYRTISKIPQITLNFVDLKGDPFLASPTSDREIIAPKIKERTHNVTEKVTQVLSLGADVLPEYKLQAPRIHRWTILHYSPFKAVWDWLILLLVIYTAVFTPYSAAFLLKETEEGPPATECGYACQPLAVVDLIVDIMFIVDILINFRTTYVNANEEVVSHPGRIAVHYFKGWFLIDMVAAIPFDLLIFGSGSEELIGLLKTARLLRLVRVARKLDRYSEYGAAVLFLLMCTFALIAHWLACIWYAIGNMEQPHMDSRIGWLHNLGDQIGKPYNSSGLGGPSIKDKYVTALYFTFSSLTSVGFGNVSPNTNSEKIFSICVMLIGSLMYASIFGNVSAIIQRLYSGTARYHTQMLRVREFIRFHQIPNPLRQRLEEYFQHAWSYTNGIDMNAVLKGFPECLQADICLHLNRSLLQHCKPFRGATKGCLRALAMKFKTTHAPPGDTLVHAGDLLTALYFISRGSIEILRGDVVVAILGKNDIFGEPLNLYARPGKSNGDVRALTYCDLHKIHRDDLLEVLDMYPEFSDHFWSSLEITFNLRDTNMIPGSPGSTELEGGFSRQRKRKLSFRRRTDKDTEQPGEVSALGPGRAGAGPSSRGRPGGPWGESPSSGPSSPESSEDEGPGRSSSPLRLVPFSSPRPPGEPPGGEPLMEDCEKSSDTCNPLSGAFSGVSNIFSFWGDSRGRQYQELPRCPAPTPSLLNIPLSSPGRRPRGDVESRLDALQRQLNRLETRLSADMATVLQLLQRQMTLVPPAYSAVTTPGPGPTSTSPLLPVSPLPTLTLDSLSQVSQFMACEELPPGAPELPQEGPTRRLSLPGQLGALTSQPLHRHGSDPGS
# Chain of CYP2C9 (P11712 whole entry, canonical isoform): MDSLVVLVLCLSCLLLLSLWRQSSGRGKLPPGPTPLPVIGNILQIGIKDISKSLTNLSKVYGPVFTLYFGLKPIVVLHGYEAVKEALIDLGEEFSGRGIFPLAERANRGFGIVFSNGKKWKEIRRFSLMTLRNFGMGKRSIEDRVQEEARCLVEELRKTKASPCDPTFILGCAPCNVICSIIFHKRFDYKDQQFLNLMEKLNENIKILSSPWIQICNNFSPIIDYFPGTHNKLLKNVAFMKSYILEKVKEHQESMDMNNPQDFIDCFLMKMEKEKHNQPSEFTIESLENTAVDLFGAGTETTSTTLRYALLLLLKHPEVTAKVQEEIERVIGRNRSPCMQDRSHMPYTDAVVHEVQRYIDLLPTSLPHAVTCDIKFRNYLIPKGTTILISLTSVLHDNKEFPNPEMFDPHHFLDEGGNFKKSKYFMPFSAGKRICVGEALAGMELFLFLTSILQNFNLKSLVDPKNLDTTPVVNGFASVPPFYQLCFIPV
# Chain of CYP2C19 (P33261 whole entry): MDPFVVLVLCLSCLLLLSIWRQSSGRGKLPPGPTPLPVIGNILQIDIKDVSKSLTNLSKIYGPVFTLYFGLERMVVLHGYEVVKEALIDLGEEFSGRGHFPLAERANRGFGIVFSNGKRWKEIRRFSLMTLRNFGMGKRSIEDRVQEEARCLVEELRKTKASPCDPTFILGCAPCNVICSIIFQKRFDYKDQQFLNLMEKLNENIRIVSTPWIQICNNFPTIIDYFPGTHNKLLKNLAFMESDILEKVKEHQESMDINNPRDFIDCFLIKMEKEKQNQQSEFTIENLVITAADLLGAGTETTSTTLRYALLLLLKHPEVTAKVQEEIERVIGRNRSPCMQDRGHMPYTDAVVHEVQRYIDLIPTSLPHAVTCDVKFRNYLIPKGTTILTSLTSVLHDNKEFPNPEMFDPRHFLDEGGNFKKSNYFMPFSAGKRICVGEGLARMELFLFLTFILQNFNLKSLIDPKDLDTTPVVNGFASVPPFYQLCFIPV
# Chain of CYP2D6 (P10635 whole entry): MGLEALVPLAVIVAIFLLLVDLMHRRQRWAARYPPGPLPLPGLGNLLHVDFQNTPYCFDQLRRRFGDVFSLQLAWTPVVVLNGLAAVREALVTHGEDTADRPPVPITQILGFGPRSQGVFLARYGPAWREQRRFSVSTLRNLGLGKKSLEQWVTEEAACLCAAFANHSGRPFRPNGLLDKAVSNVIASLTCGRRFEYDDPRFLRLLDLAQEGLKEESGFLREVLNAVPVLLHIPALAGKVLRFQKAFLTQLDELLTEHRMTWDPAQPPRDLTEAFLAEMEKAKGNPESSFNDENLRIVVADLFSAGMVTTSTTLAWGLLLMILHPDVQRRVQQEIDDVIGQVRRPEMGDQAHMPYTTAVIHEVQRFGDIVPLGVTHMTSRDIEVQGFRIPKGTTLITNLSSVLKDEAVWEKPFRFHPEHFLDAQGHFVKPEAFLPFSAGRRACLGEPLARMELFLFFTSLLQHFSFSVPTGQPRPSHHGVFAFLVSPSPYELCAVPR
# Chain of CYP3A4 (P08684 whole entry): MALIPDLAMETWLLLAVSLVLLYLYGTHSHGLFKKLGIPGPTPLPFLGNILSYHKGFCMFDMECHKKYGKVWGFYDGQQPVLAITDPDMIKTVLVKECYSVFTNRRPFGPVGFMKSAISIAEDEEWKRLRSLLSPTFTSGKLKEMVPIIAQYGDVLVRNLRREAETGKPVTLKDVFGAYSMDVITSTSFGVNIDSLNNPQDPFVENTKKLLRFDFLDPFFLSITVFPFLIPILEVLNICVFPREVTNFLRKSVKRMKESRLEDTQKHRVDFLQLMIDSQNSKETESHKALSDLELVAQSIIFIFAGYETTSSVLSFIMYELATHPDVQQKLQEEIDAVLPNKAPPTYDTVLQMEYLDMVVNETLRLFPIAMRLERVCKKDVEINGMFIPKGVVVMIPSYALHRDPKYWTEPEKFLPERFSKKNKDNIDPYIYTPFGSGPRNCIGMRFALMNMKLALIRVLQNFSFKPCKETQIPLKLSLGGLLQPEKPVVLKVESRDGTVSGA
smiles,measurement,setting,value
COc1cc2c(-c3cc(OC)c(OC)c(OC)c3)nccc2cc1F,Activity,[1],Dose-dependent effect
same,EC50,[1],280 nM
same,Activity,[2],Dose-dependent effect
same,inhibition,[3],Active
COc1cc(-c2nccc3cc4c(cc23)OCO4)cc(OC)c1OC,solubility,[4],Insoluble
same,EC50,[1],> 20000 nM
same,Activity,[2],inactive
same,Activity,[5],inactive
COc1cc2c(-c3cc(OC)c(OC)c(OC)c3)nccc2cc1OP(=O)([O-])[O-].[Na+].[Na+],Activity,[6],Non-Toxic
same,Activity,[7],Active
same,inhibition,[8],Active
same,Activity,[9],Active
same,Activity,[10],Non-Toxic
same,MTD,[11],50 mg/kg
same,EC50,[12],570 nM
same,Activity,[13],Active
same,Activity,[14],Active
same,Activity,[1],Dose-dependent effect
same,EC50,[1],170 nM
same,solubility,[15],> 10 mM
same,Activity,[2],Dose-dependent effect
same,MTD,[16],32 mg/kg
same,Activity,[17],Active
COc1cc(-c2nccc3c(OC)c(OC)c(OC)cc23)ccc1O,EC50,[1],50000 nM
COC(=O)Nc1nc2cc(C(=O)c3cccs3)ccc2[nH]1 [NOCODAZOLE],EC50,[1],40 nM
COc1ccc(-c2nccc3c(OC)c(OC)c(OC)cc23)c(C(=O)O)c1,EC50,[1],> 100000 nM
COc1cc2c(-c3cc(OC)c(OC)c(OC)c3)nccc2cc1O,"remaining at 40 min, 2 µM",[18],69%
same,"remaining at 0.5 h, 2 µM",[19],73%
same,"remaining at 10 min, 2 µM",[20],93%
same,"remaining at 10 min, 2 µM",[21],99%
same,"remaining at 0 min, 2 µM",[22],100%
same,"remaining at 0.5 h, 2 µM",[23],75%
same,inhibition at 10 µM,[24],16%
same,"remaining at 40 min, 2 µM",[25],67%
same,EC50,[12],340 nM
same,inhibition at 10 µM,[26],-49%
same,inhibition at 1 µM,[27],-3%
same,half-life at 2 µM,[28],67 min
same,inhibition at 25 µM,[29],-5%
same,inhibition at 10 µM,[30],-4%
same,Activity,[1],Dose-dependent effect
same,EC50,[1],120 nM
same,"remaining at 0 min, 2 µM",[31],100%
same,"remaining at 20 min, 2 µM",[32],82%
same,"remaining at 0 min, 2 µM",[33],100%
same,inhibition at 5 µM,[34],-18%
same,"remaining at 40 min, 2 µM",[35],98%
same,"remaining at 40 min, 2 µM",[36],105%
same,"remaining at 0 min, 2 µM",[37],100%
same,inhibition at 10 µM,[38],19%
same,inhibition at 10 µM,[39],13%
same,half-life at 2 µM,[40],68 min
same,"remaining at 20 min, 2 µM",[41],84%
COc1cc2ccnc(-c3cc(OC)c(OC)c(OC)c3)c2cc1OC,EC50,[1],> 20000 nM
same,Activity,[2],Dose-dependent effect
